Compound activity (PubChem)
UCH37 DUB inh – inhibitors of human deubiquitinating enzyme UCH37 | Q9Y5K5 | purified proteasome/UCH37, Ub-AMC cleavage fluorescence | inhibition, % (concentration not given with the values) | 330,000 compounds, 0.33% hits;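 active = mean inhibition over replicate wells above about 20%, limit read from the data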;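 note: 0% = compound-free wells with enzyme and 100% = wells lacking proteasome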
Target sequence (Q9Y5K5 whole entry, looked up): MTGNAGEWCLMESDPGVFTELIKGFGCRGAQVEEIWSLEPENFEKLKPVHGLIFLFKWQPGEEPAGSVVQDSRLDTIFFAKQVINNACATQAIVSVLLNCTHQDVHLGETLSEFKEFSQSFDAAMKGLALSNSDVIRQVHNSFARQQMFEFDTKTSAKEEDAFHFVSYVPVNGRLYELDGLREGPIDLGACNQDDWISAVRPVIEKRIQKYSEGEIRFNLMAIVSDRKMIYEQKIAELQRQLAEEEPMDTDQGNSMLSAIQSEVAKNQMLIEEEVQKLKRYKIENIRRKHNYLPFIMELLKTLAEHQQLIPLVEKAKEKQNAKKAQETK
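assay system = human UCH37 enzyme supplied as purified proteasome complex | amount = proteasome at 0.15 nM in the dispensed enzyme solution | schedule = 30 min compound-proteasome preincubation then 25 min substrate reaction, room temperature | measured by = fluorescence, ex 355 nm, em 460 nm | benchmarks = no-proteasome wells (full inhibition) and compound-free wells (no inhibition)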
CTSL1 counter – counter-screen for PFM18AAP inhibitors: inhibitors of F. hepatica cathepsin L1. recombinant F. hepatica cathepsin L1, Z-Leu-Arg-MCA fluorescence. inhibition, % at 5.96 µM. 300,000 compounds, 0.49% hits. AID 1906;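 active = inhibition above the mean of all tested compounds plus 3 SD, set per screening campaign, cut at about 17% in these data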;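 note: 0% = plate median of test compound wells and 100% = 1 µM Z-Phe-Ala-diazomethylketone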
SUMO HTRF inh – inhibitors of human SUMOylation (UBC9); AID 2006; 290,000 compounds, 0.36% hits; P63279; inhibition, % at 35 µM; HTRF SUMOylation assay, SAE1/SAE2 + UBC9, in vitro; in the data active = inhibition above about 50%, passing the limit was not always enough
Target sequence (P63279 whole entry, looked up): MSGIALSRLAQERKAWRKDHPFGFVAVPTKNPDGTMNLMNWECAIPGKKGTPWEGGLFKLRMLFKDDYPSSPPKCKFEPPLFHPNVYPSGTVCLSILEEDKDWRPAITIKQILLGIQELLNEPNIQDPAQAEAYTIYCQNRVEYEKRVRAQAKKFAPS
Neddylation inh – inhibitors of human cullin neddylation. P61081+Q13564. TR-FRET cullin neddylation, biochemical. inhibition, % at 25 µM. 360,000 compounds, 0.58% hits. AID 651699; in the data active = inhibition above about 36%
Neddyl inh conf – confirmation of human cullin neddylation inhibitors | calls only at 25 µM | TR-FRET cullin neddylation biochemical assay | AID 652217 | shares compounds with Neddylation inh | 1,800 compounds, 13% hits; in the data active = inhibition above about 40%;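 note: neddylation substrate is the cullin 1 ring ligase complex with SKP2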
The depositor's hits bear a star. The list is not random: actives were taken first. Their share in the collection is about 1.4%.

Screening O=C(COC(=O)c1ccc(O)cc1)NC(=O)NCc1ccccc1 returned UCH37 DUB inh 1 and Neddylation inh -4.
`CC(=NN1CCCCC1)c1ccccc1O` gave UCH37 DUB inh 3.
`O=S(=O)(O)c1cc(O)ccc1O` gave UCH37 DUB inh -2, CTSL1 counter -1 and Neddylation inh -3.
For CC(C)(C)CC(=O)Nc1cc(S(=O)(=O)N2CCCCCC2)ccc1Cl the results were UCH37 DUB inh 1, CTSL1 counter -2, SUMO HTRF inh -4 and Neddylation inh 2.
O=C(CCc1c[nH]c2ccccc12)N1CCN(c2ccc(F)cc2)CC1 was read as UCH37 DUB inh 0, CTSL1 counter -2, SUMO HTRF inh 7 and Neddylation inh -5.
`CC(=NNC(=O)C1CC1)c1ccc(C(C)(C)C)cc1` gave UCH37 DUB inh 1.
`O=C(NN=Cc1cccc(O)c1)C(=O)N1CCCCCC1` gave UCH37 DUB inh 5.
For CCCC(=O)Nc1ccc(NC(=O)c2cccc(OC)c2)nc1 the results were UCH37 DUB inh 1, CTSL1 counter 3, SUMO HTRF inh 9 and Neddylation inh 6.
For COc1ccc(OC)c(C=NNC(=O)c2cc3c(OC)cc(OC)cc3[nH]2)c1 the results were UCH37 DUB inh -93.
Screening O=C(O)CN=C1CC(c2ccccc2)CC(=O)/C1=C(\O)CCCN1C(=O)c2ccccc2C1=O (stereo not given) returned UCH37 DUB inh 2.
Screening O=C1Nc2ccc(Br)cc2/C1=C/C(=O)c1ccc2c(c1)OCO2 returned UCH37 DUB inh 3, CTSL1 counter -3, SUMO HTRF inh 0 and Neddylation inh 6.
For O=C(NN=Cc1cccs1)C(O)c1ccccc1 (stereo not given) the results were UCH37 DUB inh 4.
For CCc1ccc(CNc2ccc(O)cc2)cc1 the results were UCH37 DUB inh -3, CTSL1 counter 105*, SUMO HTRF inh 34 and Neddylation inh -51.
`Cc1ccc(C(=O)OCC(=O)NC(C)c2ccccc2)s1` (stereo not given) gave UCH37 DUB inh 0 and Neddylation inh 3.
For NC(=S)NN=C1c2ccccc2-c2c(C(=O)O)cccc21 the results were UCH37 DUB inh 7.
`CCOC(=O)c1ccc2ncc(C(=O)OCC)c(NCCN(C)C)c2c1` gave UCH37 DUB inh -8 and CTSL1 counter 66*.
Screening O=C(N[C@@H](Cc1ccccc1)C(=O)N[C@@H](Cc1ccccc1)C(=O)O)OCc1ccccc1 returned UCH37 DUB inh 3, CTSL1 counter -3 and Neddylation inh -21.
For N=c1c(S(=O)(=O)c2ccccc2)cc2c(=O)n3ccccc3nc2n1CCCN1CCOCC1 the results were UCH37 DUB inh -93, CTSL1 counter -4, SUMO HTRF inh 19, Neddylation inh 63* and Neddyl inh conf inactive.
For Cc1ccn2cc(C(=O)Nc3nnc(C)s3)nc2c1 the results were UCH37 DUB inh -19, CTSL1 counter 8, SUMO HTRF inh -62, Neddylation inh 40* and Neddyl inh conf inactive.
Screening CC1CCCC(C)N1C(=O)CN1c2cccc3cccc(c23)S1(=O)=O (stereo not given) returned UCH37 DUB inh -68, Neddylation inh 51* and Neddyl inh conf active.
Screening CCCC(=O)N1CCN(c2nc(CC(C)C)c3c(c2C#N)CCC3)CC1 returned CTSL1 counter -2, SUMO HTRF inh 34, Neddylation inh 38* and Neddyl inh conf inactive.
For O=C(Nc1cc(S(=O)(=O)N2CCCCC2)ccc1O)c1ccccc1NS(=O)(=O)c1ccc(F)c(F)c1 the results were UCH37 DUB inh -5, CTSL1 counter 7, SUMO HTRF inh 18, Neddylation inh 51* and Neddyl inh conf inactive.
Cc1oc(-c2cccs2)nc1CSCC(=O)NC1CC1 was read as UCH37 DUB inh -18, CTSL1 counter 3, SUMO HTRF inh 25, Neddylation inh 52* and Neddyl inh conf inactive.
COc1ccccc1Nc1cc(C)nc2c(C)ccc([N+](=O)[O-])c12 was read as UCH37 DUB inh 5, CTSL1 counter 4, SUMO HTRF inh -19, Neddylation inh 45* and Neddyl inh conf inactive.
COc1cc2ccccc2cc1C(=O)Nc1sc2c(c1C(N)=O)CCN(C(C)C)C2 was read as CTSL1 counter 3, SUMO HTRF inh 9 and Neddylation inh 50*.
For COc1cc(/C=C2\SC(=S)N(NC(=O)c3ccccc3O)C2=O)ccc1O the results were UCH37 DUB inh 11, CTSL1 counter 5, SUMO HTRF inh -1 and Neddylation inh -51.
`COc1cc(C=NNC(=O)c2ccc(-c3ccccc3)cc2)ccc1OCC(N)=O` gave UCH37 DUB inh -34.
`CCOc1ccc(-c2c(C(=O)NN=Cc3ccc(C)o3)nnn2-c2nonc2N)cc1` gave UCH37 DUB inh -144.
`O=C(Nc1cc(C(=O)Nc2ccccc2C(=O)O)cc(C(=O)Nc2ccccc2C(=O)O)c1)c1ccccc1` gave CTSL1 counter 8, SUMO HTRF inh 6, Neddylation inh 49* and Neddyl inh conf inactive.
`CCCOc1ccc(-c2c(C(=O)N/N=C(\C)c3ccco3)nnn2-c2nonc2N)cc1` gave CTSL1 counter 9, SUMO HTRF inh 11, Neddylation inh 40* and Neddyl inh conf inactive.
For Cc1sc2nc(-c3cccnc3)[nH]c(=O)c2c1-c1ccccc1 the results were UCH37 DUB inh -92, CTSL1 counter 2, SUMO HTRF inh 17, Neddylation inh 42* and Neddyl inh conf inactive.
`CC(=NNC(=O)C1CC1)c1cccnc1` gave UCH37 DUB inh 2.
`Cc1cnc(NC(=O)c2ccc(-c3nc4ccccc4s3)o2)s1` gave UCH37 DUB inh -12, CTSL1 counter 5, SUMO HTRF inh 30, Neddylation inh 41* and Neddyl inh conf inactive.
O=C(COc1ccccc1)Nc1nnc(-c2ccc(Cl)s2)o1 was read as UCH37 DUB inh -23, CTSL1 counter -1, SUMO HTRF inh 21, Neddylation inh 37* and Neddyl inh conf inactive.
`O=C(COc1ccc(C=NNS(=O)(=O)c2ccccc2)cc1)Nc1cccc(Cl)c1` gave UCH37 DUB inh 0.
For CCCC[n+]1ccn(-c2nc3ccccc3nc2[N-]S(=O)(=O)c2ccc(Br)cc2)c1 the results were UCH37 DUB inh -76, CTSL1 counter -1, SUMO HTRF inh 21 and Neddylation inh -125.
For CC(C)CC(NC(=O)C(NC(=O)OC(C)(C)C)C(C)C)C(=O)N1CCCC1C(N)=O (stereo not given) the results were UCH37 DUB inh -2, CTSL1 counter 18*, SUMO HTRF inh 4 and Neddylation inh -3.
O=C(c1cccn2c(=O)c3cc(Cl)ccc3nc12)N1CCN(Cc2ccc3c(c2)OCO3)CC1 was read as UCH37 DUB inh -167, CTSL1 counter 2 and SUMO HTRF inh 24.
Screening CC(C)CC[n+]1ccn(-c2nc3ccccc3nc2[N-]S(=O)(=O)c2ccccc2)c1 returned UCH37 DUB inh -100, CTSL1 counter -2, SUMO HTRF inh 15, Neddylation inh 45* and Neddyl inh conf inactive.
